ChEMBL document CHEMBL2203129, “Structure-activity relationship studies of naphthol AS-E and its derivatives as anticancer agents by inhibiting CREB-mediated gene transcription” (Bioorg Med Chem, 2012)
Active and inactive are the calls of the source. No cut-off for these calls is given here.

Tests used:
MCF7 [1] = assay: Cytotoxicity against human MCF7 cells expressing VP16-CREB mutant assessed as reduction in cell proliferation at 10 to 50 uM after 48 hrs by MTT assay; format: functional, cell-based
Method in brief: (§1)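 MCF-7 cells stably transfected with Flag-tagged VP16-CREB (G418 2 mg/mL selection; expression checked by anti-FLAG blot) alongside parental MCF-7. Compound at indicated concentrations in triplicate for 48 h; live cells quantified with MTT reagent; Student's t-test.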

MCF7 [2] = assay: Cytotoxicity against human MCF7 cells expressing wild type CREB assessed as reduction in cell proliferation at 10 to 50 uM after 48 hrs by MTT assay; format: functional, cell-based; method in brief: as §1
[3] = Inhibition of KIX domain of CBP interaction with KID domain of CREB after 20-24 hrs by Renilla luciferase complementation assay
Method in brief: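 RLucC-KIX (20 ng) and KID-RLucN lysate (1.0 µg) per reaction in Renilla lysis buffer with compound, incubated at 4 °C for 20–24 h; residual luminescence read with benzyl-coelenterazine in PBS pH 7.4.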

MDA-MB-231 = assay: Growth inhibition of human MDA-MB-231 cells after 72 hrs by MTT assay; format: functional; conditions: MDA-MB-231, 72 h
A549 [4] = assay: Growth inhibition of human A549 cells after 72 hrs by MTT assay; format: functional; conditions: A549, 72 h
MCF7 [5] = assay: Growth inhibition of human MCF7 cells after 72 hrs by MTT assay; format: functional; conditions: MCF7, 72 h
[6] = Inhibition of CREB-mediated gene transcription in human HEK293T cells by renilla luciferase reporter assay; format: cell-based; conditions: HEK-293T
Method in brief: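 HEK 293T cells transfected with pCRE-RLuc, replated after 3 h and attached overnight; compound added, then forskolin (final 10 µM) 30 min later; 5 h at 37 °C.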

MDA-MB-468 = assay: Growth inhibition of human MDA-MB-468 cells after 72 hrs by MTT assay; format: functional; conditions: MDA-MB-468, 72 h
A549 [7] = assay: Induction of apoptosis in human A549 cells assessed as viable cells at 5 uM after 48 hrs by Annexin V-FITC/PI staining based flow cytometry (reference value: 91.6%); format: functional; conditions: A549, 48 h, read-out: Activity
A549 [8] = assay: Inhibition of CREB in human A549 cells assessed as reduction in Bcl-2 protein expression at 5 to 10 uM after 48 hrs by Western blot analysis; format: cell-based
Method in brief: (§2)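 Exponentially growing A549 cells treated 48 h; washed in cold PBS, lysed in NP-40 buffer (50 mM Tris pH 8.0, 5 mM EDTA, 150 mM NaCl, 1 mM DTT, 0.5% NP-40) with 8 M urea. Equal protein on 10% SDS-PAGE, PVDF transfer, antibody detection; GAPDH loading control.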

MCF7 [9] = assay: Cytotoxicity against human MCF7 cells expressing VP16-CREB mutant assessed as effect on cell proliferation at 0.5 to 10 uM after 48 hrs by MTT assay; format: functional, cell-based; method in brief: as §1
A549 [10] = assay: Induction of apoptosis in human A549 cells assessed as late apoptotic cells at 7.5 uM after 48 hrs by Annexin V-FITC/PI staining based flow cytometry (reference value: 2.98%); format: functional
[11] = target: Cellular tumor antigen p53 (Homo sapiens) (UniProt P04637); assay: Inhibition of p53 transfected in HEK293T cells assessed as gene transcription after 5 hrs by Renilla luciferase reporter assay; format: cell-based; conditions: HEK-293T
Sequence of Cellular tumor antigen p53 (Homo sapiens) (P04637 whole entry, looked up): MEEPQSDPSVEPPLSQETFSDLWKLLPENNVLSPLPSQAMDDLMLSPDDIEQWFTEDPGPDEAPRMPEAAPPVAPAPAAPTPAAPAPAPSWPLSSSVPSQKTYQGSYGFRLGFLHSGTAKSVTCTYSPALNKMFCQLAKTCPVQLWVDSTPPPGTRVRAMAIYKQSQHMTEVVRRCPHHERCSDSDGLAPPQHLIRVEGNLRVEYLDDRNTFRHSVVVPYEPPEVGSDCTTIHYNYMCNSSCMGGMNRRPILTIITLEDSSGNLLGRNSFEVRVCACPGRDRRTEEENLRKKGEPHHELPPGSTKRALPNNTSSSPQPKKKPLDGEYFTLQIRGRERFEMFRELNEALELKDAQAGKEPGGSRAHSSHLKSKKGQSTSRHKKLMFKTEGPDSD

A549 [12] = assay: Induction of apoptosis in human A549 cells assessed as necrotic cells at 7.5 uM after 48 hrs by Annexin V-FITC/PI staining based flow cytometry (reference value: 1.5%); format: functional
[13] = target: Cellular tumor antigen p53 (Homo sapiens) (UniProt P04637); assay: Inhibition of p53 in human A549 cells assessed as effect on p21 protein expression at 5 to 10 uM after 48 hrs by Western blot analysis; format: cell-based; method in brief: as §2
A549 [14] = assay: Inhibition of CREB in human A549 cells assessed as reduction in Bcl-2 gene expression at 1 to 10 uM after 4 hrs by quantitative RT-PCR analysis; format: cell-based
Method in brief: (§3)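 A549 cells treated in duplicate for 4 h; total RNA DNase-treated (37 °C, 30 min), reverse-transcribed with random hexamers; qPCR with SYBR Green normalized to HPRT; one-way ANOVA.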

A549 [15] = assay: Induction of apoptosis in human A549 cells assessed as early apoptotic cells at 5 uM after 48 hrs by Annexin V-FITC/PI staining based flow cytometry (reference value: […]); format: functional
MCF7 [16] = assay: Cytotoxicity against human MCF7 cells expressing wild type CREB assessed as reduction in cell proliferation at 0.5 to 10 uM after 48 hrs by MTT assay; format: functional, cell-based; method in brief: as §1
A549 [17] = assay: Induction of apoptosis in human A549 cells assessed as late apoptotic cells at 5 uM after 48 hrs by Annexin V-FITC/PI staining based flow cytometry (reference value: 2.98%); format: functional
A549 [18] = assay: Induction of apoptosis in human A549 cells assessed as early apoptotic cells at 10 uM after 48 hrs by Annexin V-FITC/PI staining based flow cytometry (reference value: […]); format: functional
[19] = target: Cellular tumor antigen p53 (Homo sapiens) (UniProt P04637); assay: Inhibition of p53 in human A549 cells assessed as effect on p21 gene expression at 1 to 10 uM after 4 hrs by quantitative RT-PCR analysis; format: cell-based; method in brief: as §3
A549 [20] = assay: Induction of apoptosis in human A549 cells assessed as early apoptotic cells at 7.5 uM after 48 hrs by Annexin V-FITC/PI staining based flow cytometry (reference value: […]); format: functional
HFF = assay: Cytotoxicity against human HFF cells assessed as effect on cell viability at 5 to 10 uM after 48 hrs by trypan blue exclusion assay; format: cell-based
Method in brief: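 HFF cells (maintained in DMEM, 10% FBS, 37 °C, 5% CO2) exposed to increasing compound concentrations in triplicate for 48 h; live cells counted by trypan blue exclusion.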

A549 [21] = assay: Induction of apoptosis in human A549 cells assessed as necrotic cells at 10 uM after 48 hrs by Annexin V-FITC/PI staining based flow cytometry (reference value: 1.5%); format: functional
A549 [22] = assay: Inhibition of CREB in human A549 cells assessed as reduction in VEGF gene expression at 10 uM after 4 hrs by quantitative RT-PCR analysis; format: cell-based
HMEC = assay: Cytotoxicity against HMEC assessed as effect on cell viability at less than or equal to 10 uM after 48 hrs by trypan blue exclusion assay; format: cell-based; conditions: human
Method in brief: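 HMEC grown in MEGM complete medium, switched to DMEM with 10% FBS and penicillin/streptomycin on the day of treatment; compound added at various concentrations, triplicate, 48 h at 37 °C, 5% CO2. Live cells counted by trypan blue exclusion; one-way ANOVA.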

A549 [23] = assay: Induction of apoptosis in human A549 cells assessed as viable cells at 7.5 uM after 48 hrs by Annexin V-FITC/PI staining based flow cytometry (reference value: 91.6%); format: functional; conditions: A549, 48 h, read-out: Activity
A549 [24] = assay: Induction of apoptosis in human A549 cells assessed as necrotic cells at 5 uM after 48 hrs by Annexin V-FITC/PI staining based flow cytometry (reference value: 1.5%); format: functional
A549 [25] = assay: Induction of apoptosis in human A549 cells assessed as PARP cleavage at 5 to 10 uM after 48 hrs by Western blot analysis; format: functional, cell-based; method in brief: as §2
A549 [26] = assay: Induction of apoptosis in human A549 cells assessed as late apoptotic cells at 10 uM after 48 hrs by Annexin V-FITC/PI staining based flow cytometry (reference value: 2.98%); format: functional
A549 [27] = assay: Inhibition of CREB in human A549 cells assessed as reduction in VEGF level at 2.5 to 10 uM after 24 hrs by ELISA; format: cell-based
Method in brief: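 A549 cells treated in duplicate for 24 h; VEGF in culture medium measured by ELISA and normalized to medium protein concentration; one-way ANOVA.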

A549 [28] = assay: Induction of apoptosis in human A549 cells assessed as viable cells at 10 uM after 48 hrs by Annexin V-FITC/PI staining based flow cytometry (reference value: 91.6%); format: functional; conditions: A549, 48 h, read-out: Activity

## CN(C(=O)c1cc2ccccc2cc1O)c1ccc(Cl)cc1
MCF7 [1]
  Activity: Active
MCF7 [2]
  Activity: Active

## O=C(Nc1ccc(F)cc1)c1cc2ccccc2cc1O
[3]
  IC50: 1.73 µM
MDA-MB-231
  GI50: 11.4 µM
A549 [4]
  GI50: 6.78 µM
MCF7 [5]
  GI50: 4.16 µM
[6]
  IC50: 4.86 µM
MDA-MB-468
  GI50: 2.78 µM

## O=C(Nc1ccc(F)c(F)c1)c1cc2ccccc2cc1O
[3]
  IC50: 2.39 µM
MDA-MB-231
  GI50: 11.6 µM
A549 [4]
  GI50: 3.57 µM
MCF7 [5]
  GI50: 2.09 µM
[6]
  IC50: 3.73 µM
MDA-MB-468
  GI50: 4.19 µM

## O=C(Nc1cccc(Cl)c1)c1cc2ccccc2cc1O
[3]
  IC50: > 50 µM
MDA-MB-231
  GI50: 4.91 µM
A549 [4]
  GI50: 3.68 µM
MCF7 [5]
  GI50: 2.43 µM
[6]
  IC50: 2.7 µM
MDA-MB-468
  GI50: 2.58 µM

## COc1ccc(NC(=O)c2cc3ccccc3cc2O)cc1
[3]
  IC50: > 50 µM
MDA-MB-231
  GI50: 75.5 µM
A549 [4]
  GI50: 85.7 µM
MCF7 [5]
  GI50: 6.55 µM
[6]
  IC50: > 50 µM
MDA-MB-468
  GI50: 79.3 µM

## O=C(Nc1ccc(Cl)cc1)c1cc2ccccc2cc1O
A549 [7]
  viability at 5 µM: 89.1%
A549 [8]
  inhibition: Active
MCF7 [9]
  Activity: inactive
A549 [10]
  Activity: 2.9%
[11]
  inhibition: inactive
A549 [12]
  Activity: 1.42%
[13]
  inhibition: inactive
A549 [14]
  inhibition: Active
A549 [15]
  Activity: 6.5%
MCF7 [16]
  Activity: Active
A549 [17]
  Activity: 3.06%
[3]
  IC50: 2.9 µM
A549 [18]
  Activity: 19.4%
[19]
  inhibition: inactive
A549 [20]
  Activity: 10.1%
HFF
  Activity: Non-toxic
MDA-MB-231
  GI50: 2.35 µM
A549 [21]
  Activity: 0.58%
A549 [4]
  GI50: 2.9 µM
A549 [22]
  inhibition: Active
HMEC
  Activity: Non-toxic
MCF7 [5]
  GI50: 2.81 µM
A549 [23]
  viability at 7.5 µM: 85.6%
A549 [24]
  Activity: 1.36%
[6]
  IC50: 2.29 µM
A549 [25]
  Activity: Active
MDA-MB-468
  GI50: 1.46 µM
A549 [26]
  Activity: 4.2%
A549 [27]
  inhibition: Active
A549 [28]
  viability at 10 µM: 75.9%

## O=C(Nc1ccc(O)cc1)c1cc2ccccc2cc1O
[3]
  IC50: 28.2 µM
MDA-MB-231
  GI50: > 100 µM
A549 [4]
  GI50: 28.1 µM
MCF7 [5]
  GI50: 9.52 µM
[6]
  IC50: 40.5 µM
MDA-MB-468
  GI50: 65.3 µM

## Nc1ccc(NC(=O)c2cc3ccccc3cc2O)cc1
[3]
  IC50: 25.4 µM
MDA-MB-231
  GI50: > 100 µM
A549 [4]
  GI50: 51.6 µM
MCF7 [5]
  GI50: 28 µM
[6]
  IC50: > 50 µM
MDA-MB-468
  GI50: 57.1 µM
